Cav32 inh – Cav3.2 calcium influx blockers – cell-based, Fluo-4 calcium fluorescence, FDSS, MLSMR library, primary screen; Voltage-dependent T-type calcium channel subunit alpha-1H (Homo sapiens), O95180; Cav3.2-expressing cells; active compounds read low; B-score at 10 µM; hit rate 4% among 100,000;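 active means single-dose well whose peak fluorescence ratio is a statistical outlier from its plate by either plate-standardised score or position-corrected B-score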
Target sequence (O95180 whole entry, looked up): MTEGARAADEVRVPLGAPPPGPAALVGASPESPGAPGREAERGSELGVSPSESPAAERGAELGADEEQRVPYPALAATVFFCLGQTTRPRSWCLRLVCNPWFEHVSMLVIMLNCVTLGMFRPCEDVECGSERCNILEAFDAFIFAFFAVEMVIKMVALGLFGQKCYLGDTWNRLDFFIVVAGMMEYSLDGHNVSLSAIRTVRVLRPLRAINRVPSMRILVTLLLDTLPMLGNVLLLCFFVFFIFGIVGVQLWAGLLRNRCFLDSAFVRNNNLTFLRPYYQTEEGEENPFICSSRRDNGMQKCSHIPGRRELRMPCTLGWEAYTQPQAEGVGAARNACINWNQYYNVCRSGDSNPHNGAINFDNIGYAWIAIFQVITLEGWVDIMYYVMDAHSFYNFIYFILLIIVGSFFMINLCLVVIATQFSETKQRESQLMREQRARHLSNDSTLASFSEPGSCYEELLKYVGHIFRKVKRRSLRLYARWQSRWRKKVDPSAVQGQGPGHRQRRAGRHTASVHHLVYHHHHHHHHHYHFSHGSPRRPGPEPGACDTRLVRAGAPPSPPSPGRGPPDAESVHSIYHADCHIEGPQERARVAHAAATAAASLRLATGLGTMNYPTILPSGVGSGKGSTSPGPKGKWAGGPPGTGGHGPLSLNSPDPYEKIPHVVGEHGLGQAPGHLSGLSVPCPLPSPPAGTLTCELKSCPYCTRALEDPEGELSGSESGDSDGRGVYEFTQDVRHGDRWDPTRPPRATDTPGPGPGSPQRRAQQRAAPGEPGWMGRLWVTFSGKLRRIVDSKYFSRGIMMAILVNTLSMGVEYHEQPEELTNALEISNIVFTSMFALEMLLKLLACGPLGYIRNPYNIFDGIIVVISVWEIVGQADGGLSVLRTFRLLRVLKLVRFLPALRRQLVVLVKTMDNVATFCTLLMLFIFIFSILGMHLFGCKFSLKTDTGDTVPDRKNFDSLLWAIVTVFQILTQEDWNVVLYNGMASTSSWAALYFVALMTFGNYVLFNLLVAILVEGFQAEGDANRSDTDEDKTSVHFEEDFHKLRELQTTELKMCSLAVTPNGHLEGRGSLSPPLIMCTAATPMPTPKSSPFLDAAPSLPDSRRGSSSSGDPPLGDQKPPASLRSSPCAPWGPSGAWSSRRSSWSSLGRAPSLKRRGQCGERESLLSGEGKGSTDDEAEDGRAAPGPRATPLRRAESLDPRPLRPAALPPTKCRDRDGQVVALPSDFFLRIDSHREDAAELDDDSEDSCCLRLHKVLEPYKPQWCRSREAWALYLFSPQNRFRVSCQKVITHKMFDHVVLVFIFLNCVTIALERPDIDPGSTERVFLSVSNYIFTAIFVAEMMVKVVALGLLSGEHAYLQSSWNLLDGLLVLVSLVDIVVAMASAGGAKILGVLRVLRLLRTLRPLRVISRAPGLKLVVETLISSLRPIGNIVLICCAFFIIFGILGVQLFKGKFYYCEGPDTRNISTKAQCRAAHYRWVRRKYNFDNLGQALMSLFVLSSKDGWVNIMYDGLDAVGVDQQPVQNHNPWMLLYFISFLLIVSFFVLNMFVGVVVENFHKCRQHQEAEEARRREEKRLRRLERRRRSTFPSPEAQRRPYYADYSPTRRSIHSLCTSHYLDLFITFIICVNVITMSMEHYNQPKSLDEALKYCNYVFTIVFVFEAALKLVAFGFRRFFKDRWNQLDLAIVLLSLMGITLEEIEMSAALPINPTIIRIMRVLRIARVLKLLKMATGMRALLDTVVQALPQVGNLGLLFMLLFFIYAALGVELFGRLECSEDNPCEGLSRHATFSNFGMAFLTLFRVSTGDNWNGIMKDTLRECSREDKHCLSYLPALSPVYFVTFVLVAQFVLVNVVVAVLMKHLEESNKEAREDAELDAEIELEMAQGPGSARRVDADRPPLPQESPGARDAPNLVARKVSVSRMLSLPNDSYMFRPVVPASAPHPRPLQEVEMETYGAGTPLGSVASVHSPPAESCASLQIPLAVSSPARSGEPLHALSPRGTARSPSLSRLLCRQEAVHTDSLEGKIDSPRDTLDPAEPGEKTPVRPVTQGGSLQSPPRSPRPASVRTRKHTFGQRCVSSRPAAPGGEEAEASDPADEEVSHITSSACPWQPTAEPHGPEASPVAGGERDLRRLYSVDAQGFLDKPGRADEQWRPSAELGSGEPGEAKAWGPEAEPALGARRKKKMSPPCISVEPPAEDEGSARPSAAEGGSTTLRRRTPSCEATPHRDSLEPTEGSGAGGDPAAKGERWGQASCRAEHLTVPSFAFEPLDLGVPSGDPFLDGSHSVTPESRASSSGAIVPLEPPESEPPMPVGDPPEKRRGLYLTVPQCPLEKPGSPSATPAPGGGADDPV
PostGolgi ctrl – growth inhibition of yeast control strain, primary screen, counter-screen for post-Golgi transport modulator project; inhibition, % at 10 µM; efflux-deficient yeast background strain, growth absorbance A615, 16 h; AID 738, 2007; hit rate 5% among 98,000
PostGolgi yeast – phenotypic screen on post-Golgi transport, primary screen; AID 739, 2007; post-Golgi transport phenotypic cell assay; inhibition, % at 10 µM; hit rate 0.9% among 98,000;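 further: yeast cells grown in 1536-well plates; yeast grown about 18 h at 30C before absorbance read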
Ecoli WT expand – growth inhibitors of wild-type E. coli, primary screen, strain BW25113, expanded library, OD600. OD600 absorbance. growth inhibition, % at 100 µM. hit rate 0.15% among 98,000;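 active means growth inhibition above about 50% at one test dose, limit read from the data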;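 further: growth measured after 20 h incubation at 37 °C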
Ecoli tolC – growth inhibitors of E. coli tolC mutant, primary screen, strain BW25113 ΔtolC::kan, 384-well | OD615 | growth inhibition, % at 10 µM (by protocol) | hit rate 2.2% among 65,000 | AID 573, 2007;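 active means growth inhibition at or above a cutoff equal to the mean over every tested compound plus 3 SD, cut at about 60% in these data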;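 further: growth measured after 20 h incubation at 37 °C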
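Test system: tolC-deleted E. coli BW25113 | Medium: LB with kanamycin 50 µg/mL | Compound dosing: Single concentration, 10 µM final per compound | Schedule: 37 °C, 20 h exposure | Measured by: OD at 615 nm | Evaluation: Percent growth inhibition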
Large screens that a line does not name were inactive. A selection: hits, their analogues and other compounds. The true share with any hit is near 8.4%. Unless noted, no stated cut-off is given here; in the data, active means inhibition above about 30%; inactive means the rest.

N#CCSc1nc2ccccc2c(=O)n1CCC(=O)NC1CCCCC1	PostGolgi ctrl 35
CCN(CC)c1ccc(C2C(C(C)=O)C(=O)CC(C)(O)C2C(C)=O)cc1 (stereo not drawn)	none (no result: PostGolgi ctrl, PostGolgi yeast, Ecoli WT expand, Ecoli tolC)
CCOC(=O)c1ccc(NS(=O)(=O)c2ccc(SC)cc2)cc1	Ecoli tolC 70
C(=N\Nc1ncnc2sc3c(c12)CCC3)/c1cccs1	PostGolgi ctrl 34 (no result: Ecoli tolC)
Cc1cc(NC(=O)C(C)C)ncc1NC(=O)Cc1ccccc1	Cav32 inh -4
Cc1oc(-c2cccc(Cl)c2)nc1CN1CCCC(C(=O)NC(C)c2ccc3c(c2)OCCO3)C1 (stereo not drawn)	none (no result: Cav32 inh)
CCc1ccc(N(C(=O)c2snc(C(N)=O)c2N)C(C(=O)NCCC(C)C)c2c[nH]c3ccccc23)cc1 (stereo not drawn)	none (no result: Ecoli tolC)
CC(C)Oc1cccc(C(=O)Nc2ccccc2N2CCOCC2)c1	none
c1csc(C(c2nnnn2C2CCCCC2)N2CCN(c3nc4ccccc4s3)CC2)c1 (stereo not drawn)	Cav32 inh -3.8 (no result: PostGolgi ctrl, PostGolgi yeast, Ecoli WT expand, Ecoli tolC)
CCCC(c1nnnn1CS(=O)(=O)c1ccc(C)cc1)N1CCN(c2ccccc2)CC1 (stereo not drawn)	PostGolgi ctrl 31
COc1cccc(N2CC(C(=O)Nc3ccc(C(=O)OC(C)C)cc3)CC2=O)c1 (stereo not drawn)	Cav32 inh -4.56, Ecoli tolC 61.7
COC(=O)c1ccsc1NC(=O)CN1C(=O)CCC1=O	none (no result: PostGolgi ctrl, PostGolgi yeast, Ecoli WT expand)
COc1cc(C=O)c(Br)cc1OCc1ccc(C)cc1	PostGolgi ctrl 48 (no result: Ecoli tolC)
O=C(COC(=O)c1ccccc1[N+](=O)[O-])c1ccc(C2CCCCC2)cc1	PostGolgi ctrl 34 (no result: Ecoli tolC)
O=C(CN1C(=O)C2C3C=CC(C3)C2C1=O)N1CC=C(c2ccccc2)CC1 (stereo not drawn)	PostGolgi ctrl 31
CCOC(=O)C1=C(CSc2nc3c(cc2C#N)CCC3)OC(N)=C(C#N)C1c1ccccc1 (stereo not drawn)	Cav32 inh -5.1
COc1ccc(Nc2nc(C)cc(-c3cc(-c4ccccc4)on3)n2)cc1	none (no result: PostGolgi ctrl, PostGolgi yeast, Ecoli WT expand, Ecoli tolC)
O=C(CCc1ccc(S(=O)(=O)NC2CCCCC2)cc1)N(Cc1ccccc1)Cc1ccccc1	Cav32 inh -5.8 (no result: Ecoli tolC)
Cc1ccc(SC(C)C(=O)Nc2ccncc2)cc1 (stereo not drawn)	PostGolgi ctrl 90, PostGolgi yeast 102 (no result: Ecoli tolC)
CCOc1ccc(NS(=O)(=O)c2ccc(SC)cc2)cc1	Cav32 inh -5.9, Ecoli tolC 73
CCCCn1c(CN2CCN(C(=O)c3ccco3)CC2)nc2c1c(=O)n(C)c(=O)n2C	none
COc1cccc(OC)c1C(=O)NNC(=O)c1cccc(COc2ccc3c(c2)CCC3)c1	none (no result: Cav32 inh, Ecoli tolC)
Cn1c2ccc(F)cc2c2ncn(CCN3CCOCC3)c(=O)c21	PostGolgi yeast 33
COC(=O)c1ccccc1NC(=O)C1CCN(C(=O)c2cc(OC)c(OC)c(OC)c2)CC1	none
CCN(CCCNC(=O)c1[nH]c(C)c(C(C)=O)c1C)c1cccc(C)c1	Ecoli tolC 98
CC(CCc1ccco1)NC(=O)c1cc2c(-c3ccccc3F)nn(C)c2s1 (stereo not drawn)	none
Cc1cc(Cl)ccc1OC(C)C(=O)N1CCCN(C(=O)C(C)Oc2ccc(Cl)cc2C)CC1 (stereo not drawn)	Cav32 inh -5.4, PostGolgi ctrl 44 (no result: Ecoli tolC)
CCOc1ccccc1C(=O)N(Cc1ccccc1)Cc1cc2cc3c(cc2[nH]c1=O)OCCO3	none (no result: PostGolgi ctrl, PostGolgi yeast, Ecoli WT expand, Ecoli tolC)
CCCCCCCCNC(C)C(O)c1ccc(SC(C)C)cc1 (stereo not drawn)	Cav32 inh -4.5 (no result: PostGolgi ctrl, PostGolgi yeast, Ecoli WT expand)
CCOC(=O)Cc1ccc(NS(=O)(=O)c2ccc(SC)cc2)cc1	Cav32 inh -6.2, Ecoli tolC 70
Cn1nc(-c2ccccc2F)c2cc(C(=O)Nc3ccc4c(c3)OCCO4)sc21	PostGolgi ctrl 51.5 (no result: Ecoli tolC)
Clc1ccc(-n2nnnc2-c2cnc(-c3ccncc3)nc2-c2cccs2)cc1	none (no result: PostGolgi ctrl, PostGolgi yeast, Ecoli WT expand, Ecoli tolC)
O=C(Cn1c(O)c(/C=C2\C=Nc3ccc(Br)cc32)sc1=O)N1CCCC1	PostGolgi ctrl 36.6 (no result: Cav32 inh, Ecoli tolC)
Cc1ccc(CNC(=O)CCc2nc(-c3cccs3)no2)cc1	Cav32 inh -5.1, PostGolgi ctrl 43 (no result: Ecoli tolC)
Oc1ccccc1-c1nc(N2CCN(Cc3ccccc3)CC2)c2ccccc2n1	PostGolgi ctrl 42
Brc1cccc(-c2n[nH]c(-c3ccccc3)n2)c1	PostGolgi ctrl 42.9, Ecoli tolC 97.5 (no result: Cav32 inh)
CC1=C(C(=O)NCCN2CCN(C)CC2)C2(CCC(C)CC2)OC1=O (stereo not drawn)	none
CC(C)Oc1ccc(/C=N/NC(=O)C2CCCN2S(=O)(=O)c2ccc(Cl)cc2)cc1 (stereo not drawn)	Cav32 inh -4.7 (no result: Ecoli tolC)
CCCCCOC(=O)c1[nH]c2c(c1C)C(=O)C(C(=O)OC)C(C)C2 (stereo not drawn)	Ecoli tolC 75
O=C(CCN1CCc2ccccc2CC1)c1ccc2c(c1)OCCO2	none
CCOC(=O)C1CCN(Cc2nc(-c3ccc(OC)c(OC)c3)no2)CC1	none
O=C(CSC1=Nc2ccccc2C2=NC(CC(=O)NC3CCCCC3)C(=O)N12)NCc1ccco1 (stereo not drawn)	none
O=C(c1ccc(Cl)cc1)C1C2C(=O)N(c3ccccc3)C(=O)C2C2CCCN21 (stereo not drawn)	Cav32 inh -6.85
COc1cccc(Oc2cncnc2-c2ccc(OC)cc2O)c1	Cav32 inh -3.9, PostGolgi ctrl 56, PostGolgi yeast 84
C/C(=N\OC(=O)NC(C)C)c1sc(-c2ccc(Cl)cc2)nc1C	PostGolgi ctrl 36 (no result: Ecoli tolC)
CC1CCN(S(=O)(=O)c2ccc3c(c2)oc(=O)n3CC(=O)N2c3ccccc3CC2C)CC1 (stereo not drawn)	none (no result: Cav32 inh)
CCNC(=O)N1c2ccc(OCC)cc2C(C)=CC1(C)C	none
Cc1cc(-c2nnc(SCC(=O)Nc3ccccc3C(F)(F)F)o2)c(C)n1-c1ccccc1	none (no result: Ecoli tolC)
Cc1cc(C)cc(NC(=O)NCc2nnc(SCc3ccccc3)n2C)c1	Cav32 inh -4.3
Cn1c(COc2ccc(Cl)cc2)nnc1SCc1ncc(-c2ccccc2)o1	Cav32 inh -9.9, PostGolgi ctrl 47
Cc1[nH]nc(-c2ccc(O)c(C)c2O)c1Oc1ccccc1	PostGolgi ctrl 38 (no result: Ecoli tolC)
O=C(c1noc2c1CCCC2)N1CCN(c2ccc(F)cc2)CC1	PostGolgi ctrl 34
Cc1ccc(C(c2nnnn2C2CCCC2)N2CCN(c3nc4ccccc4s3)CC2)cc1 (stereo not drawn)	Cav32 inh -8.1 (no result: PostGolgi ctrl, PostGolgi yeast, Ecoli WT expand, Ecoli tolC)
O=C(Nc1cccc(Cl)c1)C1=Cc2cc(Cl)ccc2OC1	none (no result: Ecoli tolC)
Cc1nc2c(C(=O)NCCC3=CCCCC3)c[nH]n2c(=O)c1Cl	Ecoli tolC 79
COC(=O)C1C(=O)c2c([nH]c(C(=O)OC3CCCCCC3)c2C)CC1C (stereo not drawn)	none
COC(=O)c1ccc(C(=O)OC)c(NC(=O)CSCc2ccc(Br)cc2)c1	none (no result: Ecoli tolC)
N#C/C(=C\c1ccc(Cl)cc1)c1nc2ncccc2[nH]1	PostGolgi ctrl 48 (no result: Cav32 inh, Ecoli tolC)
O=C(Nc1ccc(F)c(Cl)c1)c1ccc2c(=O)n3c(nc2c1)CCCCC3	Cav32 inh -7.7
Cc1ccccc1-n1nc2c(c1NC(=O)c1c(-c3ccccc3Cl)noc1C)CSC2	Cav32 inh -5.9
CN1CCN(C(=O)C23CCC(C)(c4nc5ccccc5nc42)C3(C)C)CC1 (stereo not drawn)	none (no result: Ecoli tolC)
COC(=O)C(C)Sc1nc2c(c(-c3ccc(OC)cc3)c1C#N)-c1ccccc1C2=O (stereo not drawn)	none (no result: PostGolgi ctrl, PostGolgi yeast, Ecoli WT expand, Ecoli tolC)
Cc1nc2cc(-c3ccc(Cl)cc3)nn2c(C)c1CCC(=O)NCc1ccco1	PostGolgi ctrl 32 (no result: Ecoli tolC)
Cc1c(C(=O)OC2CCCCC2)sc2nc[nH]c(=O)c12	PostGolgi ctrl 59
Cc1ccc(OCc2n[nH]c(=S)n2C2CCCCC2)cc1	PostGolgi ctrl 41 (no result: Ecoli tolC)
CC1CCN(Cc2ccc(NC(=O)C3CCN(c4nnc(-n5cccc5)s4)CC3)cc2)CC1	none
Cc1nnc(SCc2nc(N)nc(Nc3ccccc3)n2)s1	none (no result: Ecoli tolC)

Screening data (PubChem)
